Data as given in ChEMBL document CHEMBL1165943, “Design and synthesis of new anticancer pyrimidines with multiple-kinase inhibitory effect” (Bioorg Med Chem, 2010).

Tests used:
[1] = system: IGROV-1; assay: Growth inhibition of human IGROV1 cells after 48 hrs by sulforhodamine B assay; type: functional, cell-based; settings: IGROV-1, 48 h; for CC50: read-out: LC50 (the source's name)
In short: (§1)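 Cells grown in RPMI 1640 with 5% FBS and 2 mM L-glutamine, seeded at 5,000–40,000 cells/well according to doubling time. After 24 h, time-zero plates are TCA-fixed. Five concentrations (10-fold or ½log dilutions, DMSO stocks) are applied for 48 h at 37 °C, 5% CO₂. Cells are TCA-fixed, SRB-stained and read at 515 nm. IC₅₀ is taken from [(Ti−Tz)/(C−Tz)]×100 = 50.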

[2] = system: OVCAR-3; assay: Growth inhibition of human OVCAR-3 cells after 48 hrs by sulforhodamine B assay; type: functional, cell-based; settings: OVCAR-3, 48 h; for CC50: read-out: LC50 (the source's name); in short: as §1
[3] = system: 786-0; assay: Growth inhibition of human 786-0 cells after 48 hrs by sulforhodamine B assay; type: functional, cell-based; settings: 786-0, 48 h
In short: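 Five-dose SRB assay. Cells in RPMI 1640 with 5% FBS and 2 mM L-glutamine were seeded at 5,000–40,000 cells/well, with a TCA-fixed time-zero plate (Tz) taken at 24 h. Compound stocks were in DMSO, serially diluted 10-fold or ½-log to five concentrations, and incubated 48 h at 37 °C. Plates were stained with SRB and read at 515 nm. IC₅₀ was taken where [(Ti−Tz)/(C−Tz)]×100 = 50.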

[4] = system: IGROV-1; assay: Cytotoxicity against human IGROV1 cells assessed as cell growth at 0.001 uM after 48 hrs by sulforhodamine B assay; type: functional; settings: IGROV-1, 48 h, read-out: Activity
[5] = system: OVCAR-3; assay: Cytotoxicity against human OVCAR-3 cells assessed as cell growth at 0.001 uM after 48 hrs by sulforhodamine B assay; type: functional; settings: OVCAR-3, 48 h, read-out: Activity
[6] = system: HL-60(TB); assay: Cytotoxicity against human HL-60(TB) cells assessed as cell growth at 100 nM after 48 hrs by sulforhodamine B assay; type: functional; settings: HL-60, 48 h, read-out: Activity
In short: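 Five-concentration HL-60(TB) test in RPMI 1640 with 5% FBS and 2 mM L-glutamine. Cells are plated at 5,000–40,000/well and a TCA-fixed time-zero plate is read at drug addition after 24 h. Drug is dissolved in DMSO and given as five 10-fold or ½log dilutions for 48 h at 37 °C, 5% CO2. Settled cells are fixed with TCA, stained with SRB and read at 515 nm.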

[7] = system: COLO 205; assay: Cytotoxicity against human COLO205 cells assessed as cell growth at 100 nM after 48 hrs by sulforhodamine B assay; type: functional; settings: COLO 205, 48 h, read-out: Activity
In short: (§2)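 Cells grown in RPMI 1640 with 5% FBS and 2 mM L-glutamine, seeded at 5,000–40,000 cells/well by doubling time. Time-zero plates TCA-fixed after 24 h. Five concentrations (10-fold or half-log dilutions from DMSO stock) added; 48 h at 37 °C, 5% CO2. Cold TCA fixation (final 10%, 60 min, 4 °C), 0.4% SRB stain, dye solubilized in 10 mM trizma base, A515.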

[8] = system: UACC-257; assay: Cytotoxicity against human UACC257 cells assessed as cell growth at 100 nM after 48 hrs by sulforhodamine B assay; type: functional; settings: UACC-257, 48 h, read-out: Activity
[9] = system: SW-620; assay: Cytotoxicity against human SW620 cells assessed as cell growth at 0.01 uM after 48 hrs by sulforhodamine B assay; type: functional; settings: SW-620, 48 h, read-out: Activity
[10] = system: SNB-19; assay: Cytotoxicity against human SNB19 cells assessed as cell growth at 0.01 uM after 48 hrs by sulforhodamine B assay; type: functional; settings: SNB-19, 48 h, read-out: Activity
[11] = system: SNB-75; assay: Cytotoxicity against human SNB75 cells assessed as cell growth at 0.01 uM after 48 hrs by sulforhodamine B assay; type: functional; settings: SNB-75, 48 h, read-out: Activity
[12] = system: SN12C; assay: Cytotoxicity against human SN12C cells assessed as cell growth at 100 nM after 48 hrs by sulforhodamine B assay; type: functional; settings: read-out: Activity
[13] = system: MDA-MB-468; assay: Cytotoxicity against human MDA-MB-468 cells assessed as cell growth at 10 uM after 48 hrs by sulforhodamine B assay; type: functional; settings: MDA-MB-468, 48 h, read-out: Activity
[14] = system: BT-549; assay: Cytotoxicity against human BT549 cells assessed as cell growth at 100 nM after 48 hrs by sulforhodamine B assay; type: functional; settings: BT-549, 48 h, read-out: Activity; in short: as §2
[15] = system: NCI-H522; assay: Cytotoxicity against human NCI-H522 cells assessed as cell growth at 1 uM after 48 hrs by sulforhodamine B assay; type: functional; settings: NCI-H522, 48 h, read-out: Activity
[16] = system: HCT-116; assay: Cytotoxicity against human HCT116 cells assessed as cell growth at 1 uM after 48 hrs by sulforhodamine B assay; type: functional; settings: HCT-116, 48 h, read-out: Activity
[17] = system: SW-620; assay: Cytotoxicity against human SW620 cells assessed as cell growth at 1 uM after 48 hrs by sulforhodamine B assay; type: functional; settings: SW-620, 48 h, read-out: Activity
[18] = system: SF-268; assay: Cytotoxicity against human SF268 cells assessed as cell growth at 1 uM after 48 hrs by sulforhodamine B assay; type: functional; settings: SF-268, 48 h, read-out: Activity
[19] = system: UACC-257; assay: Cytotoxicity against human UACC257 cells assessed as cell growth at 0.01 uM after 48 hrs by sulforhodamine B assay; type: functional; settings: UACC-257, 48 h, read-out: Activity
[20] = system: OVCAR-3; assay: Cytotoxicity against human OVCAR-3 cells assessed as cell growth at 0.01 uM after 48 hrs by sulforhodamine B assay; type: functional; settings: OVCAR-3, 48 h, read-out: Activity
[21] = system: MDA-MB-435; assay: Cytotoxicity against human MDA-MB-435 cells assessed as cell growth at 1 uM after 48 hrs by sulforhodamine B assay; type: functional; settings: MDA-MB-435, 48 h, read-out: Activity
[22] = system: OVCAR-8; assay: Cytotoxicity against human OVCAR8 cells assessed as cell growth at 1 uM after 48 hrs by sulforhodamine B assay; type: functional; settings: OVCAR-8, 48 h, read-out: Activity
[23] = system: T47D; assay: Cytotoxicity against human T47D cells assessed as cell growth at 1 uM after 48 hrs by sulforhodamine B assay; type: functional; settings: read-out: Activity
[24] = system: NCI-H322M; assay: Growth inhibition of human NCI-H322M cells after 48 hrs by sulforhodamine B assay; type: functional, cell-based; settings: for CC50: read-out: LC50 (the source's name); in short: as §1
[25] = system: SF-268; assay: Growth inhibition of human SF268 cells after 48 hrs by sulforhodamine B assay; type: functional, cell-based; settings: SF-268, 48 h; for CC50: read-out: LC50 (the source's name); in short: as §1
[26] = system: SK-MEL-2; assay: Growth inhibition of human SK-MEL-2 cells after 48 hrs by sulforhodamine B assay; type: functional, cell-based; settings: SK-MEL-2, 48 h; for CC50: read-out: LC50 (the source's name); in short: as §1

CC(=O)Nc1cccc(-c2ccc(-c3ccnc(NC(=O)Nc4cc(C(F)(F)F)cc(C(F)(F)F)c4)n3)cn2)c1.Cl
GI50 [1]: 2.68 µM
IC50 [1]: 2.68 µM
TGI [1]: 9.46 µM
CC50 [1]: > 100 µM
GI50 [2]: 1.85 µM
IC50 [2]: 1.85 µM
TGI [2]: 4.23 µM
CC50 [2]: 9.69 µM
GI50 [3]: 3.66 µM
IC50 [3]: 3.66 µM
LC50 (50% lethal concentration) [3]: 39.9 µM
TGI [3]: 15.9 µM
growth at 0.001 µM [4]: 95%
growth at 0.001 µM [5]: 101%
growth at 0.1 µM [6]: 80%
growth at 0.1 µM [7]: 96%
growth at 0.1 µM [8]: 78%
growth at 0.01 µM [9]: 95%
growth at 0.01 µM [10]: 96%
growth at 0.01 µM [11]: 71%
growth at 0.1 µM [12]: 86%
growth at 10 µM [13]: 100%
growth at 0.1 µM [14]: 87%
growth at 1 µM [15]: -22%
growth at 1 µM [16]: -35%
growth at 1 µM [17]: -33%
growth at 1 µM [18]: 31%
growth at 0.01 µM [19]: 96%
growth at 0.01 µM [20]: 105%
growth at 1 µM [21]: -18%
growth at 1 µM [22]: -25%
growth at 1 µM [23]: -3%
GI50 [24]: 2.17 µM
IC50 [24]: 2.17 µM
TGI [24]: 14.6 µM
CC50 [24]: 68.8 µM
GI50 [25]: 4.92 µM
IC50 [25]: 4.92 µM
TGI [25]: 23.9 µM
CC50 [25]: 98.7 µM
GI50 [26]: 5.65 µM
IC50 [26]: 5.65 µM
TGI [26]: 19.8 µM
CC50 [26]: 52.4 µM

CC(=O)c1ccccc1-c1ccc(-c2ccnc(NC(=O)Nc3cc(N4CCOCC4)cc(C(F)(F)F)c3)n2)cn1
GI50 [1]: > 100 µM
IC50 [1]: 6.18 µM
TGI [1]: > 100 µM
CC50 [1]: > 100 µM
GI50 [2]: 6.18 µM
IC50 [2]: > 100 µM
TGI [2]: > 100 µM
CC50 [2]: > 100 µM
GI50 [3]: 9.42 µM
IC50 [3]: 13 µM
LC50 (50% lethal concentration) [3]: > 100 µM
TGI [3]: > 100 µM
growth at 0.001 µM [4]: 98%
growth at 0.001 µM [5]: 107%
growth at 0.1 µM [6]: 73%
growth at 0.1 µM [7]: 107%
growth at 0.1 µM [8]: 83%
growth at 0.01 µM [9]: 106%
growth at 0.01 µM [10]: 98%
growth at 0.01 µM [11]: 100%
growth at 0.1 µM [12]: 83%
growth at 10 µM [13]: 65%
growth at 0.1 µM [14]: 74%
growth at 1 µM [15]: 90%
growth at 1 µM [16]: 69%
growth at 1 µM [17]: 84%
growth at 1 µM [18]: 60%
growth at 0.01 µM [19]: 79%
growth at 0.01 µM [20]: 95%
growth at 1 µM [21]: 71%
growth at 1 µM [22]: 41%
growth at 1 µM [23]: 60%
GI50 [24]: > 100 µM
IC50 [24]: > 100 µM
TGI [24]: > 100 µM
CC50 [24]: > 100 µM
GI50 [25]: > 100 µM
IC50 [25]: 40.2 µM
TGI [25]: > 100 µM
CC50 [25]: > 100 µM
GI50 [26]: > 100 µM
IC50 [26]: 15.9 µM
TGI [26]: 75.5 µM
CC50 [26]: > 100 µM
